GAA850 FXN act: increases GAA850 frataxin promoter reporter activity. hit rate 0.56% among 360,000. HEK293 lucGAA850 FXN promoter luciferase reporter, 24 h; percent of 10 µM SAHA response. activation, % at 6 µM;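 active = activation above the average of all compounds screened plus 3 SD, cutoff fixed separately per campaign, cut at about 7.5% in these data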
AHR act: activators of human aryl hydrocarbon receptor; P35869; AHR-responsive luciferase reporter cells, luminescence; activation, % at 5 µM; hit rate 2.5% among 320,000; in the data active = activation above about 47%
MC4R barr agon: human MC4R agonism via beta-arrestin | P32245 | hit rate 0.98% among 360,000 | U2OS MC4R beta-arrestin complementation, luminescence; percent of melanotan II response, DMSO zero | activation, % at 8.9 µM | AID 540308;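 active = activation above a per-plate cutoff, the mean activation of sample wells on that plate plus 3 SD, cut at about 8% in these data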
m5-HT2A agonist: mouse HTR2A agonism via beta-arrestin recruitment; P35363; CHO-K1 mHTR2A beta-arrestin complementation, luminescence; percent of 30 µM serotonin response; hit rate 0.66% among 360,000; activation, % at 7.6 µM; AID 624169;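 active = activation above a run cutoff, the mean activation of all tested compounds plus 3 SD, cut at about 14% in these data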
Target sequence (P35363 whole entry, looked up): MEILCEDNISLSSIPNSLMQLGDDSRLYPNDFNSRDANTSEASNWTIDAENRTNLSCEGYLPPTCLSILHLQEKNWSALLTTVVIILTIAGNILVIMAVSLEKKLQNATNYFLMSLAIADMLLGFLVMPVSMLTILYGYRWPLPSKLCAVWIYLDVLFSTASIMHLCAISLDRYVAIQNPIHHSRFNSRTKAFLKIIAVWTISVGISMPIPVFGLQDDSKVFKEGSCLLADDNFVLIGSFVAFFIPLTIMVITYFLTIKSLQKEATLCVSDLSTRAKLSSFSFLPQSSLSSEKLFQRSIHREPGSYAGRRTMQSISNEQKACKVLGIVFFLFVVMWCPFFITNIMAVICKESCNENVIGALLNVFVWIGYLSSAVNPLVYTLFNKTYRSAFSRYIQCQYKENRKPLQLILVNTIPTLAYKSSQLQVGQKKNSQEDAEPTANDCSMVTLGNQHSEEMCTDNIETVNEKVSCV
MC4R antagonist: human MC4R antagonism in cAMP assay; hit rate 0.48% among 360,000; MC4R-expressing cells, MTII-stimulated cAMP, LANCE TR-FRET; inhibition, % at 6.5 µM; P32245;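 active = inhibition above its plate's cutoff, the mean of tested wells on that plate plus 3 SD, cut at about 29% in these data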
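Material: U2OS-MC4R stable cell line | Reagent: Melanotan II challenge after compound preincubation | Doses: One concentration, 6.5 µM nominal | Incubation: 30-min compound preincubation, 1-h Melanotan II challenge, 1-h detection, room temperature | Signal: TR-FRET cAMP assay | Replicates: One well per compound, no replicates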
OPRM1 ag: activates human mu opioid receptor in HTR2A counterscreen | hit rate 5.3% among 2,300 | shares compounds with m5-HT2A agonist | U2OS OPRM1 beta-arrestin PathHunter, luminescence; DMSO 0%, DAMGO 9.3 µM 100% | activation, % at 9.3 µM;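 active = mean activation above the mean of DMSO-only wells plus 3 SD, cut at about 0.5% in these data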
HTR2A ag conf: mouse HTR2A agonism confirmed; CHO-K1 PathHunter beta-arrestin recruitment, luminescence; DMSO 0%, 30 µM serotonin 100%; shares compounds with m5-HT2A agonist; hit rate 19% among 2,300; activation, % at 7.6 µM;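 active = mean activation across triplicates above the hit threshold derived in the original primary screen, cut at about 15% in these data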
Hits are given with their value. Hits are enriched below; roughly 4.7% of the tested compounds scored in any of these assays.

`NC(=S)N/N=C/c1ccc2cccc(OCc3ccccc3)c2n1` gave GAA850 FXN act inactive, AHR act inactive, MC4R barr agon inactive, m5-HT2A agonist inactive and MC4R antagonist inactive.
`CN1C(=O)CC(N2CCN(c3ccc(Cl)c(Cl)c3)CC2)C1=O` (stereo not drawn) gave GAA850 FXN act inactive, AHR act inactive, MC4R barr agon inactive, m5-HT2A agonist 16, MC4R antagonist inactive, OPRM1 ag inactive and HTR2A ag conf inactive.
`CN(C(=O)COC(=O)c1cncc(Br)c1)C1CCCCC1` gave GAA850 FXN act inactive, AHR act inactive, MC4R barr agon inactive, m5-HT2A agonist 18.6, MC4R antagonist inactive, OPRM1 ag inactive and HTR2A ag conf inactive.
`Cc1ccc2nc(NC(=O)CSCC(=O)Nc3cc(C)on3)sc2c1` gave GAA850 FXN act inactive, AHR act inactive, MC4R barr agon inactive, m5-HT2A agonist 19, MC4R antagonist inactive, OPRM1 ag inactive and HTR2A ag conf inactive.
CN(CC(=O)Nc1ccc(Cl)c(C(F)(F)F)c1)C(=O)c1cccc(N2C(=O)CCC2=O)c1 was read as GAA850 FXN act inactive, AHR act inactive, MC4R barr agon inactive, m5-HT2A agonist inactive and MC4R antagonist inactive.
`O=C(O)c1ccccc1N/N=C\c1ccnc2ccccc12` gave GAA850 FXN act inactive, AHR act 65, MC4R barr agon inactive, m5-HT2A agonist 14, MC4R antagonist inactive, OPRM1 ag inactive and HTR2A ag conf inactive.
`CC(C)C[C@@H](CN1CCC[C@H]1CN1C(=O)C(=O)NC[C@@H]1Cc1ccccc1)N1C[C@H](Cc2ccc(O)cc2)N(CC2CCCCC2)C(=O)C1=O` gave m5-HT2A agonist 15, OPRM1 ag inactive and HTR2A ag conf inactive.
For Fc1ccc2nc(Nc3nc4c(F)cc(F)cc4s3)sc2c1 the results were GAA850 FXN act inactive, AHR act inactive, MC4R barr agon inactive, m5-HT2A agonist inactive and MC4R antagonist inactive.
Screening O=C(NC(=S)NC1CCCCCCCCCCC1)c1cccnc1 returned GAA850 FXN act inactive, AHR act inactive, MC4R barr agon inactive, m5-HT2A agonist 17.0, MC4R antagonist inactive, OPRM1 ag inactive and HTR2A ag conf inactive.
Screening Cc1ccccc1Cn1c(C)c(C(=O)NCCC#N)sc1=O returned GAA850 FXN act inactive, MC4R barr agon inactive, m5-HT2A agonist inactive and MC4R antagonist inactive.
`COc1ccc(/C=C/C(=O)NC(=S)NCC2CCCO2)cc1` (stereo not drawn) gave GAA850 FXN act inactive, AHR act inactive, MC4R barr agon inactive, m5-HT2A agonist inactive and MC4R antagonist inactive.
`CC(C)C(=O)Nc1nc(-c2ccccc2)ns1` gave GAA850 FXN act inactive, AHR act inactive, MC4R barr agon inactive, m5-HT2A agonist inactive and MC4R antagonist inactive.
For Cc1nc(C(C)NC(=O)c2ccc(OC3CCN(Cc4ccccn4)CC3)cc2)c(C)s1 (stereo not drawn) the results were GAA850 FXN act inactive, AHR act inactive, MC4R barr agon inactive, m5-HT2A agonist inactive and MC4R antagonist inactive.
`COc1ccc(OCC(=O)NC(=S)NNC(=O)COc2ccc(Br)cc2Cl)cc1` gave GAA850 FXN act inactive, AHR act inactive, MC4R barr agon inactive, m5-HT2A agonist 16.2, MC4R antagonist inactive, OPRM1 ag inactive and HTR2A ag conf inactive.
Screening COc1cccc(NC(=O)N2CCN(c3cccc(C)c3)C(C)C2)c1 (stereo not drawn) returned GAA850 FXN act inactive, AHR act inactive, MC4R barr agon inactive, m5-HT2A agonist inactive and MC4R antagonist inactive.
For Cc1ccc(S(=O)(=O)Nc2ccc3c(c2)CC(=O)N([C@H](C)CO)C[C@@H](C)[C@H](CN(C)Cc2ccc(-c4ccccc4)cc2)O3)cc1 the results were GAA850 FXN act inactive, AHR act inactive, MC4R barr agon inactive, m5-HT2A agonist 19, MC4R antagonist inactive, OPRM1 ag inactive and HTR2A ag conf 18.
For CCCCn1c(N)c(N(C(=O)CSc2nnc(C)n2-c2ccccc2)C2CCCC2)c(=O)[nH]c1=O the results were GAA850 FXN act inactive, AHR act inactive, MC4R barr agon inactive, m5-HT2A agonist inactive and MC4R antagonist inactive.
`Cc1csc(=O)n1CC(=O)OCc1nnc(-c2ccccc2)o1` gave GAA850 FXN act inactive, AHR act inactive, MC4R barr agon inactive, m5-HT2A agonist 21.1, MC4R antagonist inactive, OPRM1 ag inactive and HTR2A ag conf inactive.
CC(C)CCNC(=O)CCn1c(=S)oc2ccccc21 was read as GAA850 FXN act inactive, AHR act inactive, MC4R barr agon inactive, m5-HT2A agonist 18.6, MC4R antagonist inactive, OPRM1 ag inactive and HTR2A ag conf inactive.
CC1(C)O[C@@H]2C[C@H]3[C@@H]4CCC5=CC(=O)C=C[C@]5(C)[C@@]4(F)[C@@H](O)C[C@]3(C)[C@]2(C(=O)CO)O1 was read as GAA850 FXN act inactive, AHR act inactive, MC4R barr agon inactive, m5-HT2A agonist inactive and MC4R antagonist inactive.
`O=C(NNC(=O)c1ccco1)c1cccc(Br)c1` gave GAA850 FXN act inactive, AHR act inactive, MC4R barr agon inactive, m5-HT2A agonist 14.8, MC4R antagonist inactive, OPRM1 ag inactive and HTR2A ag conf inactive.
CCCn1c(N)c(Sc2ccc(Cl)cc2)c(=O)n(CCC)c1=O was read as GAA850 FXN act inactive, AHR act inactive, MC4R barr agon inactive, m5-HT2A agonist 22.5, MC4R antagonist inactive, OPRM1 ag inactive and HTR2A ag conf inactive.
For CNC(=O)/C(C#N)=C/c1c(N2CCN(c3cccc(Cl)c3)CC2)nc2c(C)cccn2c1=O the results were GAA850 FXN act inactive, AHR act inactive, MC4R barr agon inactive, m5-HT2A agonist 19, MC4R antagonist inactive, OPRM1 ag inactive and HTR2A ag conf inactive.
Cc1ccc(/C=N/NC(=O)NC2CCCCC2)o1 was read as GAA850 FXN act inactive, AHR act inactive, MC4R barr agon inactive, m5-HT2A agonist inactive and MC4R antagonist inactive.
For O=C(NC1CCCC1)c1cc2nc(-c3ccccc3)cc(-c3ccccc3)n2n1 the results were GAA850 FXN act inactive, AHR act inactive, MC4R barr agon inactive, m5-HT2A agonist inactive and MC4R antagonist inactive.
For C/C(=N/O)c1cccc(N2Cc3ccccc3C2)c1 the results were GAA850 FXN act inactive, AHR act inactive, MC4R barr agon inactive, m5-HT2A agonist inactive and MC4R antagonist inactive.
For O=C(CCCc1ccccc1)N1CCN(C2CCCCC2)CC1 the results were GAA850 FXN act inactive, AHR act inactive, MC4R barr agon inactive, m5-HT2A agonist 25, MC4R antagonist inactive, OPRM1 ag 0.8 and HTR2A ag conf inactive.
